In brackets after ≈: the same amount, converted by molar mass.
Legend:
[1] = test system: Mycobacterium tuberculosis; assay: Antitubercular activity against isoniazid-resistant Mycobacterium tuberculosis H37Rv ATCC 35822 after 7 days under normoxic condition by microplate Alamar blue assay; type: functional; conditions: H37Rv ATCC 35822, 168 h
How it was run: (§1)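 Replicating, normoxic cultures in Middlebrook 7H12 medium, exposed to compound for 7 d at 37 °C. Resazurin plus Tween 80 then added for a further 24 h at 37 °C. Fluorescence read at ex/em 530/590 nm. MIC is the lowest concentration giving 90% lower fluorescence than controls.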

[2] = test system: Mycobacterium tuberculosis; assay: Antitubercular activity against rifampin-resistant Mycobacterium tuberculosis H37Rv ATCC 35838 after 7 days under normoxic condition by microplate Alamar blue assay; type: functional; conditions: H37Rv ATCC 35838, 168 h; how it was run: as §1

CC(C)(C)c1ccc(C(=O)/C=C/c2ccc([N+](=O)[O-])o2)cc1
MIC90 [1]: 0.22 µM (≈ 0.0659 µg/mL)
MIC90 [2]: 0.29 µM (≈ 0.0868 µg/mL)

CSc1ccc(C(=O)/C=C/c2ccc([N+](=O)[O-])o2)cc1
MIC90 [1]: 0.8 µM (≈ 0.231 µg/mL)
MIC90 [2]: 0.24 µM (≈ 0.0694 µg/mL)

COc1ccc(/C=C/C(=O)c2cccc(I)c2)cc1
MIC90 [1]: 7.75 µM (≈ 2.82 µg/mL)
MIC90 [2]: 8.31 µM (≈ 3.03 µg/mL)

NNC(=O)c1ccncc1 [ISONIAZID]
MIC90 [1]: > 5 µM

CC(C)(C)c1ccc(C(=O)/C=C/c2ccc([N+](=O)[O-])s2)cc1
MIC90 [1]: 0.15 µM (≈ 0.0473 µg/mL)
MIC90 [2]: 0.14 µM (≈ 0.0442 µg/mL)

Cc1ccc(C(=O)/C=C/c2ccc([N+](=O)[O-])s2)cc1
MIC90 [1]: 0.96 µM (≈ 0.262 µg/mL)
MIC90 [2]: 1.21 µM (≈ 0.331 µg/mL)

Cc1ccccc1C(=O)/C=C/c1ccc([N+](=O)[O-])o1
MIC90 [1]: 1.07 µM (≈ 0.275 µg/mL)
MIC90 [2]: 1.08 µM (≈ 0.278 µg/mL)

CSc1ccc(C(=O)/C=C/c2ccc([N+](=O)[O-])s2)cc1
MIC90 [1]: 0.22 µM (≈ 0.0672 µg/mL)
MIC90 [2]: 0.14 µM (≈ 0.0428 µg/mL)

O=C(/C=C/c1ccc([N+](=O)[O-])o1)c1cccc(Br)c1
MIC90 [1]: 1.12 µM (≈ 0.361 µg/mL)
MIC90 [2]: 1.88 µM (≈ 0.606 µg/mL)

CCCCc1ccc(C(=O)/C=C/c2ccc([N+](=O)[O-])s2)cc1
MIC90 [1]: 0.31 µM (≈ 0.0978 µg/mL)
MIC90 [2]: 0.48 µM (≈ 0.151 µg/mL)

O=C(/C=C/c1ccc([N+](=O)[O-])o1)c1ccc(I)cc1
MIC90 [1]: 1.08 µM (≈ 0.399 µg/mL)
MIC90 [2]: 1.18 µM (≈ 0.436 µg/mL)

Cc1cccc(C(=O)/C=C/c2ccc([N+](=O)[O-])o2)c1
MIC90 [1]: 1.93 µM (≈ 0.496 µg/mL)
MIC90 [2]: 3.78 µM (≈ 0.972 µg/mL)

O=C(/C=C/c1ccc([N+](=O)[O-])s1)c1ccc(-n2ccnc2)cc1
MIC90 [1]: 0.3 µM (≈ 0.0976 µg/mL)
MIC90 [2]: 0.6 µM (≈ 0.195 µg/mL)

O=C(/C=C/c1ccc([N+](=O)[O-])o1)c1ccc(-n2ccnc2)cc1
MIC90 [1]: 1.44 µM (≈ 0.445 µg/mL)
MIC90 [2]: 1.19 µM (≈ 0.368 µg/mL)

O=C(/C=C/c1ccc([N+](=O)[O-])o1)c1ccc(N2CCCCC2)cc1
MIC90 [1]: < 0.03 µM
MIC90 [2]: 0.07 µM (≈ 0.0228 µg/mL)

O=C(/C=C/c1ccc([N+](=O)[O-])o1)c1ccc(Br)cc1
MIC90 [1]: 0.58 µM (≈ 0.187 µg/mL)
MIC90 [2]: 0.76 µM (≈ 0.245 µg/mL)

CO[C@H]1/C=C/O[C@@]2(C)Oc3c(C)c(O)c4c(O)c(c(/C=N/N5CCN(C)CC5)c(O)c4c3C2=O)NC(=O)/C(C)=C\C=C\[C@H](C)[C@H](O)[C@@H](C)[C@@H](O)[C@@H](C)[C@H](OC(C)=O)[C@@H]1C [RIFAMPIN]
MIC90 [2]: > 1 µM

O=C(/C=C/c1ccc([N+](=O)[O-])o1)c1ccc(N2CCOCC2)cc1
MIC90 [1]: 0.11 µM (≈ 0.0361 µg/mL)
MIC90 [2]: 0.55 µM (≈ 0.181 µg/mL)

COc1ccc(/C=C/C(=O)c2cccc(Br)c2)cc1
MIC90 [1]: 4.94 µM (≈ 1.57 µg/mL)
MIC90 [2]: 9.28 µM (≈ 2.94 µg/mL)

CCCCc1ccc(C(=O)/C=C/c2ccc([N+](=O)[O-])o2)cc1
MIC90 [1]: 2.23 µM (≈ 0.667 µg/mL)
MIC90 [2]: 4.7 µM (≈ 1.41 µg/mL)

O=C(/C=C/c1ccc([N+](=O)[O-])o1)c1ccc(C2CCCCC2)cc1
MIC90 [1]: 1.23 µM (≈ 0.4 µg/mL)
MIC90 [2]: 1.12 µM (≈ 0.364 µg/mL)

O=C(/C=C/c1ccc([N+](=O)[O-])o1)c1ccc(-c2ccccc2)cc1
MIC90 [1]: 0.29 µM (≈ 0.0926 µg/mL)
MIC90 [2]: 3.45 µM (≈ 1.1 µg/mL)

O=C(/C=C/c1ccc([N+](=O)[O-])o1)c1ccc(N2CCNCC2)cc1
MIC90 [1]: 0.19 µM (≈ 0.0622 µg/mL)
MIC90 [2]: 0.76 µM (≈ 0.249 µg/mL)

O=C(/C=C/c1ccc(Cl)s1)c1ccc(-n2ccnc2)cc1
MIC90 [1]: 9.03 µM (≈ 2.84 µg/mL)
MIC90 [2]: 8.89 µM (≈ 2.8 µg/mL)
